Each compound was assayed on Vaccinia virus (assay: Antiviral activity against Vaccinia virus Lederle infected in human HEL cells assessed as reduction in virus-induced cytopathogenicity). Conditions: Orthopoxvirus vaccinia.
Format: functional, organism-based
How it was run: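 Confluent cell monolayers (Vero, HeLa, HEL or MDCK, as named in each line) were infected with 100 CCID50 of virus while exposed to a range of compound concentrations. Cytopathicity was scored once it was complete in untreated infected controls.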

`CCCc1nc(N)[nH]c(=O)c1Br` and `CCCCc1nc(N)[nH]c(=O)c1Br` cannot be ordered by EC50: > 100 µM for the first, > 100 µM for the second.

`CCCCCc1nc(N)[nH]c(=O)c1Br` and `CC(C)(O)Cc1nc(N)[nH]c(=O)c1Br` cannot be ordered by EC50: > 100 µM for the first, > 100 µM for the second.

`Nc1nc(CCc2ccccc2)c(Br)c(=O)[nH]1` and `Nc1nc(CC(O)c2ccccc2C(F)(F)F)c(Br)c(=O)[nH]1` (stereo not given) cannot be ordered by EC50: > 100 µM for the first, > 100 µM for the second.

`Nc1nc(CC(O)c2ccc(Cl)cc2)c(Br)c(=O)[nH]1` (stereo not given) and `COc1ccc(/C=C/c2nc(N)[nH]c(=O)c2Br)cc1OC` cannot be ordered by EC50: > 100 µM for the first, > 100 µM for the second.

`Cc1cc(C)c(/C=C/c2nc(N)[nH]c(=O)c2Br)c(C)c1` and `Nc1nc2c(ncn2COCCO)c(=O)[nH]1` [ACYCLOVIR] cannot be ordered by EC50: > 20 µM for the first, > 250 µM for the second.

— ChEMBL document CHEMBL2417481, “Regioselective synthesis of 6-substituted-2-amino-5-bromo-4(3H)-pyrimidinones and evaluation of their antiviral activity” (Eur J Med Chem, 2013)
